The subject of experiment [1] is Leukotriene A-4 hydrolase (Sus scrofa). The experiment is described as follows: Inhibition of LTA4 hydrolase mediated LTB4 biosynthesis by porcine leukocytes at 2*10e-5M.
Experiment [2] is described as follows: Evaluated for the inhibitory activity against Leukotriene A4 hydrolase. The arrangement: species or system Sus scrofa. Put shortly:
(§1)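 Porcine leukocyte homogenate (cells at 10⁸/mL, sonicated) with CaCl₂ and ATP each at 2 mmol/L final. Preincubated 3 min at 25 °C with inhibitor (in ethanol or PBS) plus 5,8,11,14-[…] acid 4 μmol/L final to block 12-LO. Then incubated 5 min at 37 °C with [1-¹⁴C]arachidonic acid. LTB₄ and 6-trans-isomers separated by HPLC with radioactivity detection. Mean of ≥3 experiments.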

The nature of experiment [3]: Inhibition of LTB4 biosynthesis by porcine leukocytes at LTA4 hydrolase level at a concentration of 2*10e-5 M. The experiment is classed as functional, Sus scrofa. Put shortly: as §1
Experiment [4] relates to Leukotriene A-4 hydrolase (Sus scrofa). The experiment is described as follows: Inhibitory activity against Leukotriene A4 hydrolase at 5 mg/kg (po) in rat plasma extracts.
For experiment [5] the test system is unchanged. The experiment is described as follows: Inhibitory activity against Leukotriene A4 hydrolase at 100 mg/kg (po) in rat plasma.
Experiment [6] has the same test system. The experiment is described as follows: Inhibitory activity against Leukotriene A4 hydrolase at 30 mg/kg (po) in rat plasma extracts.
Experiment [7] has the same test system. The experiment is described as follows: Inhibitory activity against Leukotriene A4 hydrolase at 100 mg/kg (po) in rat plasma extracts.
Experiment [8] has the same test system. The experiment is described as follows: Inhibitory activity Leukotriene A4 hydrolase at 5 mg/kg (po) in rat plasma.

`O=C(O)CCCCCSc1ccc(Cc2ccccc2)cc1` displayed an inhibition in experiment [1] of 82%. The same compound came in with an IC50 in experiment [2] of 9.1 µM.

Regarding `CN(C)c1ccc(Cc2ccc(CCCCCCC(=O)O)cc2)cc1`, the Inhibition in experiment [3] worked out at 29%.

The compound `O=C(O)CCCCCS(=O)(=O)c1ccc(CCCc2ccccc2)s1` came in with an Inhibition in experiment [3] of 0%.

The compound `O=C(O)CCCCCCc1ccc(Cc2ccccn2)cc1` displayed an inhibition in experiment [1] of 76%. This compound also yielded an IC50 in experiment [2] of 7.7 µM.

In experiment [3], `O=C(O)CCCCCOc1ccc(Cc2ccccc2)cc1` returned an Inhibition of 69%.

As to `O=C(O)CCCCCCc1ccc(CCCc2ccccc2)s1`, the inhibition in experiment [4] was 0%; in experiment [5] it was 82%; in experiment [6], 44%. In experiment [2], this compound returned an IC50 of 2.9 µM.

Regarding `O=C(O)CCCCCc1ccc(CCCc2ccccc2)s1`, the Inhibition in experiment [3] is recorded as 61%.

Regarding `CS(=O)(=O)Nc1ccc(Cc2ccc(CCCCCCC(=O)O)cc2)cc1`, the Inhibition in experiment [3] is 0%.

In experiment [3], `O=C(O)CCCCCCc1ccc(-c2ccccc2)s1` came in with an Inhibition of 67%.

`O=C(O)CCCCCCc1ccc(Cc2ccccc2)s1`: the inhibition in experiment [1] amounted to 51%. This compound also displayed an IC50 in experiment [2] of 15 µM.

Compound `O=C(O)CCCCCCc1ccc(CCc2ccccc2)s1` registered an inhibition in experiment [1] of 86%. The compound also came in with an IC50 in experiment [2] of 3.5 µM.

In experiment [3], `O=C(O)CCCCCc1ccc(CCCc2ccccc2)cc1` came in with an Inhibition of 43%.

Consider `O=C(O)CCCCCCCc1ccc(CCCc2ccccc2)cc1`, for which the Inhibition in experiment [3] is 45%.

The compound `O=C([O-])CCCCCCCc1ccc(CCCc2ccccc2)s1.[Na+]` registered an Inhibition in experiment [3] of 0%.

In the case of `O=C(O)CCCC(O)CCc1ccc(CCCc2ccccc2)s1` (configuration not stated), the inhibition in experiment [1] is 73%. This compound showed a half-inhibitory concentration (IC50) in experiment [2] of 6.2 µM.

With `O=C(O)CCCC(=O)NCc1ccc(CCCc2ccccc2)s1`, the Inhibition in experiment [3] worked out at 38%.

Turning to `O=C(O)CCCCCCc1ccc(Cc2ccc3ccccc3c2)cc1`, the Inhibition in experiment [3] is on record as 22%.

As to `COC(=O)COCCCCc1ccc(CCCc2ccccc2)s1`, in experiment [3], the Inhibition is listed as 66%.

Regarding `CNc1ccc(Cc2ccc(CCCCCCC(=O)O)cc2)cc1`, the Inhibition in experiment [3] came out at 78%.

In experiment [3], `O=C(O)CCCCCC(=O)c1ccc(CCCc2ccccc2)cc1` came in with an Inhibition of 27%.

For the compound `O=C(O)CCCCCCc1ccc(Cc2cccnc2)cc1`, the Inhibition in experiment [3] is 65%.

`O=C(O)CCCCCSc1ccc(CCCc2ccccc2)cc1`: the results for the inhibition in experiment [1], in experiment [7] and in experiment [6] were 74%, 12% and 20%, respectively. Also, the IC50 in experiment [2] came to 6.2 µM.

In experiment [3], `c1ccc(CCCc2ccc(CCCCCCC3N=NN=N3)s2)cc1` came in with an Inhibition of 29%.

As for `O=C(O)CCCCCCc1ccc(Cc2ccc(C(F)(F)F)cc2)cc1`, in experiment [1], the inhibition was 19%. Also, the IC50 in experiment [2] was 188 µM.

As to `O=C(O)CCCCCCc1ccc(Cc2cccc3ccccc23)cc1`, the Inhibition in experiment [3] came to 0%.

In turn, `NC(=O)Nc1ccc(Cc2ccc(CCCCCCC(=O)O)cc2)cc1` had an inhibition in experiment [1] of 100%. In addition, it took 1.7 µM to reach half-maximal inhibition in experiment [2] (IC50).

On to `O=C(O)CCCCCS(=O)(=O)c1ccc(Cc2ccccc2)cc1`, for which the Inhibition in experiment [3] is given as 2%.

Turning to `O=C([O-])CCCCc1ccc(CCCc2ccccc2)s1.[Na+]`, in experiment [3], the Inhibition is listed as 0%.

With `O=C(O)CCCCCCc1ccc(Cc2ccc3ccccc3n2)cc1`, the Inhibition in experiment [3] came to 48%.

In the case of `NC(=O)CCCCCCc1ccc(CCCc2ccccc2)s1`, the Inhibition in experiment [3] is 0%.

In turn, `O=C(O)CCCCCC(=O)c1ccc(CCCc2ccccc2)s1` registered an Inhibition in experiment [3] of 66%.

Take `O=C([O-])CCCCCCc1ccc(CCCCc2ccccc2)s1.[Na+]`: in experiment [3], the Inhibition is recorded as 0%.

`O=C(O)CCCC(=O)CCc1ccc(CCCc2ccccc2)s1` showed an inhibition in experiment [1] of 82%. Also, in experiment [2], inhibition was half-maximal at 6.3 µM (IC50).

Take `O=C(O)CCCCCCc1ccc(Cc2ccccc2Cl)cc1`: the Inhibition in experiment [3] worked out at 0%.

Consider `O=C(O)CCCCCCc1ccc(CCCc2ccccc2)cc1`, for which the values for the inhibition in experiment [1] and in experiment [6] were 76% and 15%, respectively. The compound also showed an IC50 in experiment [2] of 3.4 µM.

As for `CC(C)(C)c1ccc(Cc2ccc(CCCCCCC(=O)O)cc2)cc1`, the Inhibition in experiment [3] stood at 0%.

In the case of `O=C(O)CCCCCCc1ccc(CCc2ccccc2)cc1`, in experiment [1], the inhibition was found to be 43%. The same compound came in with an IC50 in experiment [2] of 30 µM.

In experiment [3], `O=C(O)CCCCCCc1ccc(CCCc2cccc(Cl)c2)s1` registered an Inhibition of 45%.

Take `O=C(O)COCCCCc1ccc(CCCc2ccccc2)s1`: the inhibition in experiment [1] was determined as 90%; in experiment [7], 73%; in experiment [6], 54%; in experiment [8] it was 40%. Besides, in experiment [2], the IC50 stood at 1.5 µM.

On to `O=C(O)CCCCCCc1ccc(Cc2ccc(O)cc2)cc1`, for which, in experiment [3], the Inhibition amounted to 56%.

Take `O=C(O)CCCCCCc1ccc(-c2ccccc2)cc1`: the Inhibition in experiment [3] is given as 41%.

In experiment [3], `COc1ccc(CCCc2ccc(SCCCCCC(=O)O)cc2)cc1` returned an Inhibition of 35%.

The compound `O=C(O)CCCCCCc1ccc(CCCc2ccc(Cl)cc2)s1` gave an Inhibition in experiment [3] of 63%.

On to `Nc1ccc(Cc2ccc(CCCCCCC(=O)O)cc2)cc1`, for which the inhibition in experiment [1] was found to be 89%; in experiment [7], 31%; in experiment [4], 29%. The compound further yielded an IC50 in experiment [2] of 0.9 µM.

In experiment [3], `O=C(O)CNC(=O)CCCc1ccc(CCCc2ccccc2)s1` registered an Inhibition of 53%.

As for `O=C(O)CCCCCCc1ccc(Cc2cnc3ccccc3c2)cc1`, the inhibition in experiment [1] is 85%; in experiment [7], 27%; in experiment [4] it was 27%; in experiment [6], 19%. The same compound showed an IC50 in experiment [2] of 5 µM.

As for `O=C(O)CCCCCCc1ccc(Cc2ccc(Cl)cc2)cc1`, the inhibition was 73% in experiment [1], 7% in experiment [7] and 22% in experiment [4]. Moreover, 7.2 µM corresponded to half-maximal inhibition in experiment [2] (IC50).

With `O=C(O)CCCCCCc1ccc(Cc2ccccc2)cc1`, the inhibition in experiment [1] was 79%. The compound further returned an IC50 in experiment [2] of 3 µM.

As to `O=C(O)CCCCCCc1ccc(CCCc2ccc(O)cc2)s1`, the Inhibition in experiment [3] was found to be 69%.

Consider `O=C([O-])CCCCc1ccc(CCCc2ccccc2)cc1.[Na+]`, for which the Inhibition in experiment [3] is 35%.

`O=C(O)CCCNC(=O)Cc1ccc(CCCc2ccccc2)s1` returned an Inhibition in experiment [3] of 12%.

Consider `CC(C)(CCCCCc1ccc(CCCc2ccccc2)s1)C(=O)O`, for which the Inhibition in experiment [3] is on record as 46%.

Compound `CC(=O)Nc1ccc(Cc2ccc(CCCCCCC(=O)O)cc2)cc1` displayed an Inhibition in experiment [3] of 41%.

As to `N#CCCCCCCc1ccc(CCCc2ccccc2)s1`, the Inhibition in experiment [3] is on record as 0%.

In turn, `O=C(O)CCCCCCc1ccc(Cc2ccnc3ccccc23)cc1` showed an Inhibition in experiment [3] of 0%.

With `O=C(O)CCCCCCc1ccc(Cc2ccncc2)cc1`, in experiment [3], the Inhibition is recorded as 43%.

`Cc1ccc(Cc2ccc(CCCCCCC(=O)O)cc2)cc1` had an inhibition in experiment [1] of 63%. In experiment [2], the IC50 was found to be 21.1 µM.

In experiment [1], `O=C(O)CCCCCCc1ccc(Cc2ccc([N+](=O)[O-])cc2)cc1` had an inhibition of 53%. The compound also yielded an IC50 in experiment [2] of 72.5 µM.

Turning to `O=C(O)CCCCCSc1ccc(CCCc2ccccc2)s1`, the inhibition in experiment [1] was 79%; in experiment [7] it was 19%; in experiment [4] it was 4%; in experiment [6], 19%. The same compound yielded a 50% inhibitory concentration (IC50) in experiment [2] of 2.8 µM.

Consider `COc1ccc(CCCc2ccc(CCCCCCC(=O)O)s2)cc1`, for which the inhibition in experiment [1] is 80%. The compound also showed an IC50 in experiment [2] of 9.7 µM.

Compound `O=C(O)CCCCC[S+]([O-])c1ccc(CCCc2ccccc2)s1` (configuration not stated) returned an Inhibition in experiment [3] of 0%.

On to `COc1ccc(Cc2ccc(CCCCCCC(=O)O)cc2)cc1`, for which, in experiment [1], the inhibition turned out to be 69%. Besides, the IC50 in experiment [2] was 9.2 µM.

A word on the inhibition: it is the percentage by which the read-out fell short of the control. Higher therefore signals strong suppression. The IC50 is the concentration that inhibits the measured activity by half. Read a high IC50 as weaker potency. Broadly, the Inhibition is how much of the control response was suppressed. The low end stands for a response near the control, the high end for a response far below the control.

Values taken from ChEMBL document CHEMBL1125534, “Omega-[(omega-arylalkyl)aryl]alkanoic acids: a new class of specific LTA4 hydrolase inhibitors” (J Med Chem, 1992).
